Data reported in ChEMBL document CHEMBL1156702, “Synthesis and molecular modelling of unsaturated exomethylene pyranonucleoside analogues with antitumor and antiviral activities” (Eur J Med Chem, 2008).

What was measured:
[1] = Cytotoxicity against human H4 cells after 72 hrs; type: cell-based
How it was run: (§1)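 Cells kept in DMEM with 5% foetal calf serum, L-glutamine, penicillin/streptomycin at 37 °C, 5% CO2. Seeded cells exposed to 3-fold serial dilutions (starting 0.5 mg/mL; DMSO stock, final DMSO <0.1%) for 72 h at 37 °C. Treated wells (n=2) compared with controls (n=24). CC50 taken from concentration-effect curve.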

[2] = Cytotoxicity against human Caco-2 cells after 72 hrs; type: cell-based; how it was run: as §1
[3] = Ratio of CC50 for human Caco-2 cells to IC50 for rotavirus RF assessed by inhibition of infectivity following virus attachment

SMILES	CC50 at 72 h [1] [µM]	CC50 at 72 h [2] [µM]	Ratio CC50/IC50 [3]
C=C1C=C[C@@H](n2ccc(=O)[nH]c2=O)O[C@@H]1CO	2120		
Cc1cn([C@H]2C[C@H](N=[N+]=[N-])[C@@H](CO)O2)c(=O)[nH]c1=O [ZIDOVUDINE]		56.1	2.5
C=C1[C@@H](CO)O[C@H](n2ccc(=O)[nH]c2=O)[C@@H](O)[C@H]1O	1850		
C=C1C=C[C@@H](n2ccc(=O)[nH]c2=O)O[C@@H]1COC(c1ccccc1)(c1ccccc1)c1ccccc1	1040		
O=C1C=C[C@@H](n2ccc(=O)[nH]c2=O)O[C@@H]1CO	2100		
